Results from ChEMBL document CHEMBL1123624, “Prodrugs of L-cysteine as protective agents against acetaminophen-induced hepatotoxicity. 2-(Polyhydroxyalkyl)- and 2-(polyacetoxyalkyl)thiazolidine-4(R)-carboxylic acids” (1987).

How the values were obtained:
Mus musculus [1] = species on record: Mus musculus; test: Number of mice with necrosis was measured for compound along with acetaminophen showing necrosis rating of 4+ was reported.; format: functional
Mus musculus [2] = species on record: Mus musculus; test: Number of mice with necrosis was measured for compound along with acetaminophen showing necrosis rating of 0 was reported.; format: functional
Mus musculus [3] = species on record: Mus musculus; test: Number of mice with necrosis was measured for compound along with acetaminophen showing necrosis rating of 1+ was reported.; format: functional
Mus musculus [4] = species on record: Mus musculus; test: Number of mice with necrosis was measured for compound along with acetaminophen showing necrosis rating of 2+ was reported.; format: functional
Mus musculus [5] = species on record: Mus musculus; test: Number of mice with necrosis was measured for compound along with acetaminophen showing necrosis rating of 3+ was reported.; format: functional
Mus musculus [6] = species on record: Mus musculus; test: No of mice protected out of 10 against acetaminophen-induced Hepatotoxicity after 48 h; format: functional
Procedure, shortened: (§1)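 Male Swiss-Webster mice (19–31 g) were fasted overnight with water available. They received acetaminophen 750 mg/kg (4.97 mmol/kg) ip and then, 30 min later, prodrug 2.45 mmol/kg ip. The prodrug was given in sterile water, sterile 0.1 N NaHCO3, or as a slurry in 2% CMC. Food was then restored, and animals were checked at 12, 24 and 48 h. Survivors were counted at 48 h.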

Mus musculus [7] = species on record: Mus musculus; test: Percentage survival of mice after 48 hr.; format: functional; design: concentration or dose not given beside the values; procedure, shortened: as §1
Rattus norvegicus [8] = species on record: Rattus norvegicus; test: Inhibitory effect on GSH elevation elicited by compound in rat hepatocytes in the presence of buthionine sulfoximine (BSO) (0.2 mM); format: functional, Hepatocyte
Procedure, shortened: (§2)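 Primary rat hepatocytes pre-exposed to buthionine sulfoximine (0.20 mM) before 4 h incubation with prodrug (1.0 mM). Total GSH (GSH + GSSG) after PBS rinse and 5% sulfosalicylic acid deproteinization, by modified DTNB–glutathione reductase recycling (ΔOD 412 nm/min). Reported as nmol/10^6 cells ± SE and relative to untreated controls.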

Rattus norvegicus [9] = species on record: Rattus norvegicus; test: GSH level related to controls; format: functional
Procedure, shortened: (§3)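 Primary rat hepatocyte cultures exposed to prodrug for 4 h; medium aspirated, cells rinsed with cold PBS, deproteinized with 5% sulfosalicylic acid. Total GSH (GSH + GSSG) measured by modified DTNB–glutathione reductase recycling, from cycling rate (ΔOD 412 nm/min); expressed as nmol/10^6 cells ± SE and relative to untreated controls.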

Rattus norvegicus [10] = species on record: Rattus norvegicus; test: GSH level related to controls in the presence of buthionine sulfoximine (BSO) (0.2 mM); format: functional; procedure, shortened: as §2
Rattus norvegicus [11] = species on record: Rattus norvegicus; test: In vitro increased GSH content of rat hepatocytes when incubated with compound after 4 hr at 1.0 mM concentration.; format: functional, Hepatocyte; procedure, shortened: as §3
Mus musculus [12] = species on record: Mus musculus; test: No of mice protected out of 12 against acetaminophen-induced Hepatotoxicity after 48 h; format: functional; procedure, shortened: as §1
Mus musculus [13] = species on record: Mus musculus; test: Number of mice with necrosis was measured for compound along with acetaminophen and number of animals showing necrosis rating of 0 was reported.; format: functional
Mus musculus [14] = species on record: Mus musculus; test: Number of mice with necrosis was measured for compound along with acetaminophen and number of animals showing necrosis rating of 1+ was reported.; format: functional
Mus musculus [15] = species on record: Mus musculus; test: Number of mice with necrosis was measured for compound along with acetaminophen and number of animals showing necrosis rating of 2+ was reported.; format: functional
Mus musculus [16] = species on record: Mus musculus; test: Number of mice with necrosis was measured for compound along with acetaminophen and number of animals showing necrosis rating of 3+ was reported.; format: functional
Mus musculus [17] = species on record: Mus musculus; test: Number of mice with necrosis was measured for compound along with acetaminophen and number of animals showing necrosis rating of 4+ was reported.; format: functional
Mus musculus [18] = species on record: Mus musculus; test: Protection of mice against acetaminophen-induced Hepatotoxicity; format: functional
Procedure, shortened: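 Fasted male Swiss-Webster mice (19–31 g) were given acetaminophen 750 mg/kg ip, then prodrug 2.45 mmol/kg ip 30 min later. Outcomes were 48-h survival plus histology. Central-lobe liver sections came from animals found dead at 12/24/48 h or killed at 48 h. Sections were formalin-fixed and H&E-stained. Necrosis was rated blind using Mitchell's scale.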

Rattus norvegicus [19] = species on record: Rattus norvegicus; test: In vitro increased GSH content of rat hepatocytes when incubated with compound after 4 hr at 2.5 mM concentration.; format: functional, Hepatocyte; procedure, shortened: as §3

SMILES | No. of animals (Mus musculus [1]) | No. of animals (Mus musculus [2]) | No. of animals (Mus musculus [3]) | No. of animals (Mus musculus [4]) | No. of animals (Mus musculus [5]) | No. of survivors (Mus musculus [6]) | Survival (Mus musculus [7]) | [GSH] (Rattus norvegicus [8]) | GSH level (Rattus norvegicus [9]) | GSH level (Rattus norvegicus [10]) | [GSH] (Rattus norvegicus [11]) | No. of survivors (Mus musculus [12]) | No. of animals (Mus musculus [13]) | No. of animals (Mus musculus [14]) | No. of animals (Mus musculus [15]) | No. of animals (Mus musculus [16]) | No. of animals (Mus musculus [17]) | Survival (Mus musculus [18]) | [GSH] (Rattus norvegicus [19])
O=C(O)[C@@H]1CSC(C(O)CO)N1 (some centres undefined) | 7 | 0 | 0 | 1 | 2 | 3 | 30% | 18.3 nmol/10^6 cells | 1.3 | 0.5 | 46.1 nmol/10^6 cells | – | – | – | – | – | – | – | –
O=C(O)[C@@H]1CSC(C(O)C(O)C(O)CO)N1 (stereo in doubt; 1b) | 7 | – | 1 | 2 | – | 4 | 40% | 19.5 nmol/10^6 cells | 1.2 | – | 42.9 nmol/10^6 cells | – | – | – | – | – | – | – | –
O=C(O)[C@@H]1CSC(C(O)C(O)C(O)CO)N1 (stereo in doubt; 1c) | 9 | 0 | 0 | 0 | 1 | 3 | 30% | 22.4 nmol/10^6 cells | 1.3 | 0.6 | 45.9 nmol/10^6 cells | – | – | – | – | – | – | – | –
O=C(O)[C@@H]1CSC(C(O)C(O)C(O)CO)N1 (stereo in doubt; 1d) | 0 | 4 | 2 | 6 | 0 | – | 100% | 16.2 nmol/10^6 cells | 1.7 | 0.5 | 61.2 nmol/10^6 cells | 12 | – | – | – | – | – | – | –
O=C(O)[C@@H]1CSC(C(O)C(O)C(O)CO)N1 (stereo in doubt; 1e) | 5 | 3 | – | – | – | 6 | 60% | 22.6 nmol/10^6 cells | 1.6 | 0.8 | 58.3 nmol/10^6 cells | – | – | – | – | – | – | – | –
O=C(O)[C@@H]1CSC(C(O)C(O)C(O)C(O)CO)N1 (stereo in doubt; 1f) | 4 | 1 | 3 | 2 | 0 | 6 | 60% | 23.2 nmol/10^6 cells | 1.6 | 0.7 | 58 nmol/10^6 cells | – | – | – | – | – | – | – | –
O=C(O)[C@@H]1CSC(C(O)C(O)C(O)C(O)CO)N1 (stereo in doubt; 1g) | 7 | 0 | 2 | 0 | 1 | 3 | 30% | 25.4 nmol/10^6 cells | 2.1 | – | 75.2 nmol/10^6 cells | – | – | – | – | – | – | – | –
O=C(O)[C@@H]1CSC(C(O)C(O)C(O)C(O)CO)N1 (stereo in doubt; 1h) | 6 | 3 | 0 | 1 | – | 4 | 40% | 18.9 nmol/10^6 cells | – | 0.5 | 57.8 nmol/10^6 cells | – | – | – | – | – | – | – | –
CC(=O)Nc1ccc(O)cc1 [ACETAMINOPHEN] | 11 | 0 | 0 | 1 | 0 | – | 17% | – | – | – | – | 2 | – | – | – | – | – | – | –
CC(=O)N[C@@H](CS)C(=O)O [ACETYLCYSTEINE] | – | – | – | – | – | – | 94% | – | – | – | – | – | 13 | 3 | 0 | 1 | 1 | 17% | 45.8 nM (10e6*cells)-1
